# In article PMC8385540 (Journal of natural products, 2013):
# Assays:
# [1] = biological target: human cannabinoid CB2 receptor (Homo sapiens, UniProt P34972); test: Plate-based assay, inhibition of CB2 receptor internalization; format: cell-based
# Method in brief: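 CHO cells stably expressing human CB2, seeded at 2.0 × 10^5 cells/mL in 96-well plates, grown 24 h in DMEM/F12 with 10% FBS. Preincubated 1 h with twofold serial dilutions of test compound (top 10 μM; DMSO <0.1% final), then 1 h with 2 nM [3H]-CP 55,940. Washed, NaOH-lysed, scintillation counted, and normalized to no-compound uptake. IC50 from sigmoid nonlinear fit, means ± SE (n = 6). JD5037 as positive control.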
# [2] = biological target: human cannabinoid CB1 receptor (Homo sapiens, UniProt P21554); test: Plate-based assay, inhibition of CB1 receptor internalization; format: cell-based
# human cannabinoid CB1 receptor, sequence (P21554 whole entry): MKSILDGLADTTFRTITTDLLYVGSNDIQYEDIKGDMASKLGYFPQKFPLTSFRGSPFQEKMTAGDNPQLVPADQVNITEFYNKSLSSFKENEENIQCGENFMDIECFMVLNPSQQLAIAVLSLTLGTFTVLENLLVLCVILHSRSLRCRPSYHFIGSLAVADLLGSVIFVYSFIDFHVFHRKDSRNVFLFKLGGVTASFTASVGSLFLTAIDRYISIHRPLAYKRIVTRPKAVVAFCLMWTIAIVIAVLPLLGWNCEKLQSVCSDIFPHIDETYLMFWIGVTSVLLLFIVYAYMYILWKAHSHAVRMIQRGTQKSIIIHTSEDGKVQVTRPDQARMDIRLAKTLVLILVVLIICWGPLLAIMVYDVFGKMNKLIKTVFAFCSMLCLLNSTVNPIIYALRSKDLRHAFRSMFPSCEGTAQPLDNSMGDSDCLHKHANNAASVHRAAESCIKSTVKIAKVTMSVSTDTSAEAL
# HRH4 = HRH4 (Homo sapiens, UniProt Q9H3N8); test: DiscoveRX gpcrMAX panel, agonist/antagonist; format: cell-based; details: HRH4, antagonist mode; negative inhibition may indicate agonist or PAM activity
# HRH4, sequence (Q9H3N8 whole entry): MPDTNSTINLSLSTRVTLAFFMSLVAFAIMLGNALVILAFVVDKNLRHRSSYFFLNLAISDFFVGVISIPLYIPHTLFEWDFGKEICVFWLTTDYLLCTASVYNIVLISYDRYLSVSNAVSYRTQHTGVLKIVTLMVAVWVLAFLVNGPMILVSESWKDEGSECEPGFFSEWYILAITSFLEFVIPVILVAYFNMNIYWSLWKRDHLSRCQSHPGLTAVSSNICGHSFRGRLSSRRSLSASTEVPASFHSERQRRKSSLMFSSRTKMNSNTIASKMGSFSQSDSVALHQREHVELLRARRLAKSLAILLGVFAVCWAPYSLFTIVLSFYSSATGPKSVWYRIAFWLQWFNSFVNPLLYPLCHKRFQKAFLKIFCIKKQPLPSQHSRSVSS
# RXFP3 = biological target: T1, RXFP3 (Homo sapiens, UniProt Q9NSD7); test: DiscoveRX gpcrMAX panel, agonist/antagonist; format: cell-based; details: RXFP3, antagonist mode; negative inhibition may indicate agonist or PAM activity
# T1 sequence (Q9NSD7 1-469): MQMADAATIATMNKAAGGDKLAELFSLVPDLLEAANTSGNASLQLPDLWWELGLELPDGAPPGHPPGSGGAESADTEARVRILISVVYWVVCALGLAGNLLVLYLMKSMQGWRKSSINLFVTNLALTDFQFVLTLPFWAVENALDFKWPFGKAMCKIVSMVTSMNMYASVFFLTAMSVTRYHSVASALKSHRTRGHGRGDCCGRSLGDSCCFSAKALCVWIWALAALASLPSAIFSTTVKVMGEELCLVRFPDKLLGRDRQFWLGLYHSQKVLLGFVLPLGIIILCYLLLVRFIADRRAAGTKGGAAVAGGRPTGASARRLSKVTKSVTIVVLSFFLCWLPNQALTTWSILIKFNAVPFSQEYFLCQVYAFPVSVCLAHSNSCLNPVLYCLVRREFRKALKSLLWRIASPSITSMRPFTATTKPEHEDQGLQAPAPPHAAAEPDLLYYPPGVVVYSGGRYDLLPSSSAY
# FSH receptor = details: previously reported; cited from earlier work
# human cannabinoid CB2 receptor, sequence (P34972 whole entry): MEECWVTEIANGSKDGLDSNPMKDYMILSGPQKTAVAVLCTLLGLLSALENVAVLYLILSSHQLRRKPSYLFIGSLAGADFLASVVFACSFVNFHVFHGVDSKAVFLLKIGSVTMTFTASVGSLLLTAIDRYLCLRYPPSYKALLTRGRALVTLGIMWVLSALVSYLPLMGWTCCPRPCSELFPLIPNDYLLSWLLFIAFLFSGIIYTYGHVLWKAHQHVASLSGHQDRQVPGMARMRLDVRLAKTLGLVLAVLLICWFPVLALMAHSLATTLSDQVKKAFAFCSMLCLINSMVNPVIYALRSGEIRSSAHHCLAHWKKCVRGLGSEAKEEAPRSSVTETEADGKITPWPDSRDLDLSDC
compound,measurement,setting,value
"C/C=C/C=C/C=C\CC/C=C/C(=O)NCC(C)(C)O [Compound 2, hydroXy-α-sanshool]","fold increase in activity against the CB2 receptor, 2 vs 3",[1]; cis configuration at C-6 of 2 compared with 3,2 fold
"C/C=C/C=C/C=C\CC/C=C/C=C/C(=O)NCC(C)(C)O [Compound 4, hydroXy-γ-sanshool]","fold more potent for CB1, 4 vs 5",[2]; C-8 cis-isomer 4 compared with 5,10 fold
"CC/C=C/C/C=C\CC/C=C/C=C/C(=O)NCC(C)(C)O [Compound 6, isobungeanool]",antagonism of the CB2 receptor (in words),[1],weak antagonists
"C/C=C/C=C/C=C/CC/C=C/C=C/C(=O)NCC(C)C [Compound 7, (2E,4E,8E,10E,12E)-N-isobutyl-2,4,8,10,12-tetradecapentaenamide]",% inhibition,HRH4,−54%
same,antagonism of the CB2 receptor (in words),[1],weak antagonists
same,% inhibition,RXFP3,−81%
same,antagonistic properties against the CB1 receptor (in words),[2],strong antagonistic properties
"CCCCCCCCC/C=C/C=C/C(=O)NCC(C)(C)O [Compound 8, tetrahydrobungeanool]",IC50,[1],1.8 nM
"CC(C)[C@H](N=C(NS(=O)(=O)c1ccc(Cl)cc1)N1C[C@H](c2ccccc2)C(c2ccc(Cl)cc2)=N1)C(N)=O [JD5037, reference compound]","IC50 of positive control, CB2 (in words)",[1]; positive control,within the expected range
same,"IC50 of positive control, CB1 (in words)",[2]; positive control,within the expected range
CCCCCc1cc(O)c2c(c1)OC(C)(C)[C@@H]1CCC(C)=C[C@@H]21 [Δ^9-tetrahydrocannabinol],inhibition of the FSH receptor (in words),FSH receptor,specific inhibition
